# From PubChem
# A3G deaminase: APOBEC3G (human) deaminase inhibition | recombinant A3G, ssDNA deamination FAM/TAMRA fluorescence | AID 493012 | inhibition, % at 20 µM | Q9HC16 | actives 0.28% (n = 330,000);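 active = inhibition of at least 40% at 20 µM, with no more than 30% in the related APOBEC3A deaminase screen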;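 also: plate controls were DMSO wells with A3G for no effect and wells lacking A3G enzyme for full effect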
# Target sequence (Q9HC16 whole entry, looked up): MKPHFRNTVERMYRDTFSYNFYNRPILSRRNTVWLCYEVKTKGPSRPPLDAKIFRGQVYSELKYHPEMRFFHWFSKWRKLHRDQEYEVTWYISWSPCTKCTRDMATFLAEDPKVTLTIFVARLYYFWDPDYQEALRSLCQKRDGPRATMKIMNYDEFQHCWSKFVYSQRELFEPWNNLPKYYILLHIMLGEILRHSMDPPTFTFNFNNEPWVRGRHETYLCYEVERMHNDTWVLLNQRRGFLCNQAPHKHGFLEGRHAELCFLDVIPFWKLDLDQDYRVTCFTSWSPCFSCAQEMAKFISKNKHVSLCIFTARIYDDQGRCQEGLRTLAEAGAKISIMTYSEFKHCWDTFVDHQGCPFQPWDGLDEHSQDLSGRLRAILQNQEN
# Keap1 Nrf2 FP: Keap1-Nrf2 (human) interaction inhibition; Q14145; Keap1 Kelch-Nrf2 peptide fluorescence polarization, 1536-well; inhibition, % at 9.4 µM; actives 0.15% (n = 340,000); AID 504523; in the data active = inhibition above about 12%;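 also: human Keap1 Kelch domain with fluorescein labeled Nrf2 9mer peptide probe; 0% = neutral control wells and 100% = peptide positive control; higher means more block of Keap1 binding to Nrf2 peptide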
# CAL PDZ FP-1: blocks peptide binding to the human CAL PDZ domain | purified CAL PDZ, TMR-peptide fluorescence polarization, 1 h | actives 0.92% (n = 300,000) | inhibition, % at 24.9 µM;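 active = mean inhibition of at least 30% with at least half of replicates also reaching 30%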;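 also: 0% = DMSO neutral control and 100% = excess unlabeled competitor peptide PRC23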
# CAL PDZ FP-2: human CAL PDZ-peptide interaction inhibition; inhibition, % at 20 µM; AID 504414; actives 0.02% (n = 330,000); Q9HD26; purified CAL PDZ, TMR-peptide fluorescence polarization, 1 h;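 active = highest replicate inhibition of at least 40%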;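 also: plate controls were DMSO neutral control wells for no effect and unlabeled competitor peptide control wells for full effect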
#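 Test system: tagged CAL PDZ domain / Buffer or medium: sodium phosphate/NaCl buffer pH 7.4 with TCEP, IgG, Thesit / Reagent: TMR-labelled reporter peptide T*-PRC34 bound in PDZ groove / Compound dosing: single point, 20 µM / Schedule: 1 h incubation at room temperature before polarization reading / Technique: fluorescence polarization (mP) / Benchmarks: unlabelled peptide, DMSO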
# LANA DNA inh: blocks KSHV LANA C-terminal domain binding to DNA | MBP-C-LANA/FAM-LBS DNA binding, fluorescence polarization | inhibition, % at 9 µM | actives 0.078% (n = 340,000) | AID 504423;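 active = highest replicate inhibition at or above 60% at 9 µM, even if other replicates fall short; inactive = all replicates below 60% inhibition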;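 also: 0% = neutral control wells and 100% = 4 µM acridine orange control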
# A3A deaminase: human APOBEC3A DNA deaminase inhibition; AID 493011; inhibition, % at 20 µM; P31941; recombinant A3A, FAM/TAMRA ssDNA deamination fluorescence; actives 0.41% (n = 330,000);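 active = at least 40% inhibition at 20 µM here, with at most 30% in a related deaminase screen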;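 also: plate controls were A3A with DMSO for no effect and wells lacking A3A enzyme for full effect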
# * marks the source's active call; other numbers are inactive results; nt = no result given; + = active, no number. Shown are actives, neighbours in structure and some others; about 1.7% of the full set was active somewhere.
SMILES,A3G deaminase,Keap1 Nrf2 FP,CAL PDZ FP-1,CAL PDZ FP-2,LANA DNA inh,A3A deaminase
Cc1cccc(NC(=O)c2ccccc2SCc2ccc(F)cc2)n1,0.6,-6.9,59.9*,-0.3,0.2,-0.4
CCC(c1nnc(SC(C)C(=O)NC2CC2)n1-c1ccc(OC)cc1)N(C)C (centres undefined),-2.9,1.7,68.2*,0.7,1.0,1.0
CC(O)(c1ccccc1)c1ccc2ccccc2n1 (centres undefined),nt,-2.1,44.7*,-0.7,0.2,nt
CC1(C)CC(=O)C(C=NCCN2CCNC2=O)=C(O)C1,-3.1,3.8,52.2*,0.3,1.0,0.7
COc1ccc(CNC(=O)C(c2ccco2)N(C(=O)CNS(=O)(=O)c2ccccc2)c2ccccc2C)cc1 (centres undefined),-8.0,4.4,91.8*,-1.4,1.8,-1.5
CC(=O)Nc1ccc(-c2cc(NC(C)=O)n(-c3ccccc3)n2)cc1,-6.9,-4.0,75.4*,-1.9,0.4,-3.0
Cc1cc(C)c(C)c(S(=O)(=O)Nc2ccccc2C(=O)NN2CCOCC2)c1C,-9.3,1.8,nt,-2.4,-1.6,-2.1
CC(=O)Nc1ccc(S(=O)(=O)Nc2nc3ccccc3nc2Nc2ccc(C(=O)O)c(O)c2)cc1,46.7,3.9,-1.4,1.3,89.9*,56.3
Cc1ccccc1C(=O)OC(C)CN1CCN(C)CC1 (centres undefined),-4.3,1.3,115.9*,9.0,1.6,0.5
CCCc1nnc2n1N=C(c1ccc(C)cc1)CS2,-7.9,0.6,-8.5,-3.5,0.7,-3.5
CCn1cc(C(=O)N[C@H](C(=O)NCCCOC)C(C)C)c(=O)c2cc3c(cc21)OCO3,-8.6,-3.7,-1.6,-0.9,-1.0,-2.8
CCOC(=O)NC(NC(=O)OCC)C(=O)c1ccc(F)cc1,-9.8,-0.6,-0.4,nt,-0.9,-0.1
COc1cc([N+](=O)[O-])ccc1NC(=O)/C=C/C(=O)O,-9.9,-0.5,71.4*,-0.1,1.1,-4.0
CCN1CCCc2cc(CN(CCN3CCOCC3)C(=S)Nc3cccc(C)c3)ccc21,-6.9,4.7,52.5*,-1.4,1.3,-1.5
CCOC(=O)c1sc(N/N=C/c2cccc(C)c2)nc1C,-12.2,-2.0,4.0,-0.6,-1.1,-4.8
Cc1onc(-c2ccccc2)c1C(=O)Nc1cccc2nsnc12,-1.7,-5.6,-4.0,-0.7,116.4*,3.6
O=C(COC(=O)c1c[nH]c2ccccc12)Nc1ccc([N+](=O)[O-])cc1,-0.4,2.3,-3.0,-0.5,-1.2,0.9
O=C(COC(=O)C1CCN(c2ccc(C(F)(F)F)cn2)CC1)Nc1cccc(F)c1,20.0,-2.1,-6.0,0.6,-0.9,24.7
COc1ccc(N2CCN(C(c3ccccc3)c3nnnn3Cc3ccc(F)cc3)CC2)cc1 (centres undefined),-1.7,-3.1,nt,-0.1,0.3,-9.8
COCCNC(=O)C(=O)NCC1OCCN1S(=O)(=O)c1ccc(F)cc1 (centres undefined),-3.9,2.6,34.2*,-0.3,0.1,1.2
Cc1cccc(N2CCN(C(=O)c3cccc(S(=O)(=O)N4CCCCC4)c3)CC2)c1C,-7.8,3.6,69.0*,-0.1,-1.0,-2.2
COc1ccccc1CNC(=O)COC(=O)c1cccnc1SCC(=O)NCc1ccccc1OC,24.6,-3.2,83.3*,-5.8,-1.8,-1.5
O=C(C(=O)N(Cc1ccccc1)Cc1ccccc1)c1c(-c2ccccc2)[nH]c2ccccc12,nt,4.5,-1.1,-0.5,0.4,nt
Cc1cc(=O)n(Cc2ccccc2)c(O)c1C#N,4.0,0.1,-6.3,-0.4,-4.6,-8.2
c1ccc(-c2cc(-c3ccccc3)ncn2)cc1,-9.7,-2.3,nt,-0.2,-1.2,-1.7
COC(=O)C(CC(=O)O)NCc1ccco1 (centres undefined),-1.2,0.7,3.4,0.5,-1.1,-0.6
COc1cc(OCC(=O)NC(C)C)cc2c1C(=O)O[C@@H](C)CCCC(=O)CCCCC2,-10.7,0.9,46.3*,nt,-0.5,-3.8
CCC1SC(C)C/C(=N/NC(N)=O)C1C (centres undefined),-15.5,-2.5,-1.4,1.3,-1.3,-5.8
